Target: T1, Vesicular acetylcholine transporter (Torpedo californica, UniProt P81721)
T1 sequence (P81721 whole entry): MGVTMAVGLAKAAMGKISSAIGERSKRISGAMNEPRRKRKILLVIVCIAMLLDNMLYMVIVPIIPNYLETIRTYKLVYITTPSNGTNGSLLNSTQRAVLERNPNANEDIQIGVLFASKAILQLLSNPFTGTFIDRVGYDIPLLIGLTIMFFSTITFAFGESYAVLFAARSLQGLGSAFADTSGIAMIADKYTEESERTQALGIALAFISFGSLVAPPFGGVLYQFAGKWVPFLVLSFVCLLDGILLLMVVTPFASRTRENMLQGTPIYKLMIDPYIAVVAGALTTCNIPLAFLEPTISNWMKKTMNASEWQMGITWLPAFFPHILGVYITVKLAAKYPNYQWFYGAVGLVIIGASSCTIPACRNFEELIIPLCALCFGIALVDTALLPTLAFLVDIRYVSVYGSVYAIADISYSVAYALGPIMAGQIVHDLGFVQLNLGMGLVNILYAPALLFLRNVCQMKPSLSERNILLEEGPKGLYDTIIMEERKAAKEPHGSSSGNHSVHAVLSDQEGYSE
Experiment: Inhibition of [3H]- vesamicol binding to synaptic vesicles preparation from the electric organ of Torpedo californica
Set-up: species or system Tetronarce californica
Summary of the method: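 Run without ATP and without acetylcholine. Each drug concentration tested in duplicate, with variation below 5%. Other assay details follow an earlier published protocol.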

IC50 [nM] | SMILES
5000 | O[C@@H]1CNCC[C@H]1N1CCC(c2ccccc2)CC1
22 | O[C@@H]1CCN(Cc2ccccc2Br)C[C@H]1N1CCC(c2ccccc2)CC1
1900 | O=C(c1ccccc1)N1CC[C@@H](N2CCC(c3ccccc3)CC2)[C@H](O)C1
22 | Cc1cccc(CN2CC[C@@H](O)[C@H](N3CCC(c4ccccc4)CC3)C2)c1
250 | O=C(c1ccccc1I)N1CC[C@@H](O)[C@H](N2CCC(c3ccccc3)CC2)C1
290 | O=[N+]([O-])c1ccc(N2CC[C@@H](O)[C@H](N3CCC(c4ccccc4)CC3)C2)cc1
55 | O[C@@H]1CN(Cc2ccccc2Br)CC[C@H]1N1CCC(c2ccccc2)CC1
25 | Cc1ccccc1CN1CC[C@@H](O)[C@H](N2CCC(c3ccccc3)CC2)C1
30 | O[C@@H]1CCN(Cc2ccccc2)C[C@H]1N1CCC(c2ccccc2)CC1
24 | Cc1ccc(CN2CC[C@@H](O)[C@H](N3CCC(c4ccccc4)CC3)C2)cc1
31 | O[C@@H]1CCN(Cc2cccc(F)c2)C[C@H]1N1CCC(c2ccccc2)CC1
2900 | O[C@@H]1CCNC[C@H]1N1CCC(c2ccccc2)CC1
25 | O[C@@H]1CCN(Cc2ccc(Br)cc2)C[C@H]1N1CCC(c2ccccc2)CC1
42 | O[C@@H]1CCN(Cc2ccccc2F)C[C@H]1N1CCC(c2ccccc2)CC1
39 | O=C(c1cccc(I)c1)N1CC[C@@H](O)[C@H](N2CCC(c3ccccc3)CC2)C1
22 | O=C(c1ccc(I)cc1)N1CC[C@@H](O)[C@H](N2CCC(c3ccccc3)CC2)C1
21 | O[C@@H]1CCN(Cc2cccc(Br)c2)C[C@H]1N1CCC(c2ccccc2)CC1
34 | O=C(c1ccccc1)N1CC[C@@H](O)[C@H](N2CCC(c3ccccc3)CC2)C1
310 | O[C@@H]1CN(Cc2ccc(Br)cc2)CC[C@H]1N1CCC(c2ccccc2)CC1
83 | O[C@@H]1CN(Cc2ccccc2)CC[C@H]1N1CCC(c2ccccc2)CC1

SMILES | IC50 [nM]
O[C@@H]1CCN(Cc2ccc(F)cc2)C[C@H]1N1CCC(c2ccccc2)CC1 | 14
O[C@@H]1CCN(Cc2cccc(I)c2)C[C@H]1N1CCC(c2ccccc2)CC1 | 26

Source: ChEMBL document CHEMBL1126645, “Nonsymmetrical bipiperidyls as inhibitors of vesicular acetylcholine storage” (J Med Chem, 1993)
